Reference: ChEMBL document CHEMBL5346864, “Identification of L. infantum trypanothione synthetase inhibitors with leishmanicidal activity from a (non-biased) in-house chemical library” (Eur J Med Chem, 2022)
Calls of active or inactive are those of the source. The rule behind the calls is not given here.

Key:
[1] = (§1) Inhibition of N-terminal His6-tagged recombinant Leishmania infantum promastigotes (MCAN/ES/89/IPZ229/1/89) TryS expressed in Escherichia coli BL21(DE3) Rossetta using saturating concentrations of ATP and GSH and Km concentration of Spd as substrate measured after 30 mins by BIOMOL Green reagent based assay
[2] = as §1, with “GspdSH” for “Spd”
[3] = as §1, with “GSH” for “ATP”, “Spd” for “GSH”, “ATP” for “Spd”
Leishmania infantum [4] = assay: Leishmanicidal activity against Leishmania infantum axenic amastigotes (MCAN/ES/89/IPZ229/1/89) assessed as inhibition of parasite proliferation measured after 24 hrs by resazurin dye based fluorescence analysis; type: functional, organism-based; details: MCAN/ES/89/IPZ229/1/89, 24 h
How it was run: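 L. infantum MCAN/ES/89/IPZ229/1/89 axenic amastigotes (M199-based medium, pH 5.4, 37 °C) from log cultures seeded at 10^6/mL and treated 24 h at 37 °C. Resazurin added for a further 24 h; fluorescence read at ex 560/em 590 nm, normalized to vehicle, EC50 from two-parameter fit; triplicate in three independent experiments.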

[5] = Inhibition of N-terminal His6-tagged recombinant Leishmania infantum promastigotes (MCAN/ES/89/IPZ229/1/89) TryS expressed in Escherichia coli BL21(DE3) Rossetta using saturating concentrations of ATP, GSH and GspdSH as substrate measured after 30 mins by BIOMOL Green reagent based assay
How it was run: (§2)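 Recombinant His-LiTryS at 25 nM final, 100 mM HEPES pH 8, 0.5 mM EDTA, 10 mM MgCl2, 100 µM DTT, 2% DMSO, 37 °C, 30 min. Saturating substrates: 150 µM ATP, 100 µM GSH, 2 mM Spd or 500 µM GspdSH. […] Phosphate via BIOMOL Green, A650; 6-point curves, triplicate, three experiments.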

[6] = Inhibition of N-terminal His6-tagged recombinant Leishmania infantum promastigotes (MCAN/ES/89/IPZ229/1/89) TryS expressed in Escherichia coli BL21(DE3) Rossetta using saturating concentrations of ATP, GSH and Spd as substrate measured after 30 mins by BIOMOL Green reagent based assay; how it was run: as §2
[7] = as §1, with “Spd” for “GSH”, “GSH” for “Spd”
[8] = (§3) Competitive inhibition of N-terminal His6-tagged recombinant Leishmania infantum promastigotes (MCAN/ES/89/IPZ229/1/89) TryS expressed in Escherichia coli BL21(DE3) Rossetta with fixed concentration of ATP and GSH and varying concentrations of GspdSH as substrate measured after 30 mins by Lineweaver-Burk double-reciprocal plot analysis
How it was run: (§4)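 Recombinant His-tagged LiTryS (62.5 nM added to start) in 100 mM HEPES pH 8, 50 µL, 37 °C, 30 min; phosphate read with BIOMOL Green at 650 nm. Four inhibitor concentrations crossed with four varied substrate levels, no enzyme preincubation. […] Lineweaver-Burk analysis, three experiments.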

[9] = Selectivity index, ratio of CC50 for cytotoxicity against human HepG2 cells to EC50 for Anti-Leishmanial activity against GFP-expressing Leishmania infantum axenic amastigotes infected in human THP-1 cells; type: toxicity, cell-based; details: read-out: Ratio CC50/EC50
Leishmania infantum [10] = assay: Anti-leishmanial activity against GFP-expressing Leishmania infantum axenic amastigotes infected in human THP-1 cells assessed as reduction in live intracellular GFP+ amastigotes measured after 72 hrs by fluorescence based analysis; type: functional, organism-based; details: THP-1, 72 h
How it was run: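 THP-1 monocytes differentiated 24 h with 100 ng/mL PMA, infected 24 h with GFP-expressing L. infantum axenic amastigotes (5 × 10^6/mL), non-internalized parasites removed by washes and a 24 h horse-serum challenge. Treatment for 72 h at 37 °C in RPMI with 10% horse serum. SDS lysis; live (propidium iodide-negative) GFP+ amastigotes counted by flow cytometry, normalized to vehicle, EC50 by two-parameter fit; three independent experiments.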

[11] = as §3, with “Spd” for “ATP”, “ATP” for “GspdSH”; how it was run: as §4
[12] = Cytotoxicity against human HepG2 cells assessed as reduction in cell proliferation measured after 72 hrs by crystal violet staining based analysis; type: toxicity
Leishmania infantum [13] = assay: Increase in the intracellular superoxide radical concentration in Leishmania infantum axenic amastigotes at 1 uM incubated for 2 hrs by DHE-derived flow cytometry; type: functional, cell-based
Leishmania infantum [14] = assay: Induction of mitochondrial inner membrane depolarization in Leishmania infantum axenic amastigotes at 5 uM incubated for 2 hrs by TMRM-derived flow cytometry
Leishmania infantum [15] = assay: Induction of plasma membrane depolarization in Leishmania infantum axenic amastigotes at 1 uM incubated for 2 hrs by DiBAC4(3)-derived flow cytometry
[16] = Inhibition of N-terminal His6-tagged recombinant Leishmania infantum promastigotes (MCAN/ES/89/IPZ229/1/89) TryS expressed in Escherichia coli BL21(DE3) Rossetta by BIOMOL Green reagent based assay; how it was run: as §2
[17] = as §3, with “Mixed” for “Competitive”; how it was run: as §4

Structure (SMILES)	IC50 [1] [µM]	IC50 [2] [µM]	IC50 [3] [µM]	IC50 [5] [µM]	IC50 [6] [µM]	IC50 [7] [µM]	EC50 (Leishmania infantum [10]) [µM]	Activity (Leishmania infantum [14])	Activity (Leishmania infantum [15])	IC50 [16] [µM]	EC50 (Leishmania infantum [4]) [µM]	Ki [8] [µM]	selectivity ratio [9]	Ki [11] [µM]	CC50 at 72 h [12] [µM]	Activity (Leishmania infantum [13])	Ki [17] [µM]
CCCCCCCCCCCCCCCOc1cc(C[N+](C)(C)C2CCCC2)ccc1OCCCCCCCCCCCCCC	8.4	6	8.9	7.5	9.8	8.7					> 75						
NCCCCc1cn(-c2ccc(-c3nc(-c4ccc(Oc5ccccc5)cc4)c(-c4ccccc4)s3)c(OCCN3CCNC3=O)c2)nn1	10.9	10.7	8.7	16.2	14.8	14.2	13.5				21.5	3.9	1.2	5.4	15.9		
CCCCCCCCCCCCCCCCOP(=O)([O-])OCC[N+](C)(C)C [MILTEFOSINE]							0.7	Active	Active	45.6	0.5		> 107		> 75	Active	
CCCCCCCCCCCC(=O)NC(COC(=O)c1ccc(OCCN)c(OCCN)c1)COC(=O)c1cc(OCCN)c(OCCN)c(OCCN)c1 (stereo unspecified)	9.9	4.9	13.4	7.2	14.8	14.6	17.9				7.3	2.6	> 4.2		> 75		
CCCCCCCCCCCCCCOc1ccc(C[N+](C)(C)C2CCCC2)cc1OC	5.5	3.8	7.3	7.1	7.9	7.8	0.6	Active	Active		0.4		35.5		21.3	Active	

Now from value to compound, other results behind:

IC50 [1] [µM]	IC50 [2] [µM]	IC50 [3] [µM]	IC50 [5] [µM]	IC50 [6] [µM]	IC50 [7] [µM]	EC50 (Leishmania infantum [10]) [µM]	Activity (Leishmania infantum [14])	Activity (Leishmania infantum [15])	IC50 [16] [µM]	Structure (SMILES)	EC50 (Leishmania infantum [4]) [µM]	Ki [8] [µM]	selectivity ratio [9]	Ki [11] [µM]	CC50 at 72 h [12] [µM]	Activity (Leishmania infantum [13])	Ki [17] [µM]
5.6	2	5.4	2.2	4.4	5.4					O=C(OC[C@H]1O[C@H](O[C@H]2O[C@H](COC(=O)c3cc(O)c(O)c(O)c3)[C@@H](OC(=O)c3cc(O)c(O)c(O)c3)[C@H](OC(=O)c3cc(O)c(O)c(O)c3)[C@H]2OC(=O)c2cc(O)c(O)c(O)c2)[C@H](OC(=O)c2cc(O)c(O)c(O)c2)[C@@H](OC(=O)c2cc(O)c(O)c(O)c2)[C@@H]1OC(=O)c1cc(O)c(O)c(O)c1)c1cc(O)c(O)c(O)c1	43.7						0.8
4.7	5.1	7.1	5.9	5.4	6.7					O=C(O[C@@H]1OC[C@@H](OC(=O)c2ccc(O)c(O)c2O)[C@@H](OC(=O)c2ccc(O)c(O)c2O)[C@H]1OC(=O)c1ccc(O)c(O)c1O)c1ccc(O)c(O)c1O	47.6						
